pPAFAH FP inh = pPAFAH enzyme inhibitors, primary screen, biochemical, fluorescence polarization, human; Platelet-activating factor acetylhydrolase (Homo sapiens), Q13093; recombinant pPAFAH, FP-rhodamine probe fluorescence polarization; inhibition, % at 3.39 µM; actives 1.5% (n = 330,000); AID 463082, 2010;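 active = inhibition above the mean inhibition across the screen plus 3 SD, cut at about 25% in these data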;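 note: inhibitors block binding of the rhodamine activity-based probe so polarization drops; 0% = enzyme with DMSO and 100% = wells lacking pPAFAH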
HTRA1 inhibitor = HTRA1 serine protease inhibitors, primary screen, biochemical, fluorescence polarization, HTS; Q92743; recombinant HTRA1, FP-rhodamine activity-based probe; inhibition, % at 5.96 µM; actives 0.5% (n = 340,000); AID 504803, 2011; in the data active = inhibition above about 36%;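 note: 0% = enzyme with DMSO and 100% = wells lacking enzyme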
Target sequence (Q92743 whole entry, looked up): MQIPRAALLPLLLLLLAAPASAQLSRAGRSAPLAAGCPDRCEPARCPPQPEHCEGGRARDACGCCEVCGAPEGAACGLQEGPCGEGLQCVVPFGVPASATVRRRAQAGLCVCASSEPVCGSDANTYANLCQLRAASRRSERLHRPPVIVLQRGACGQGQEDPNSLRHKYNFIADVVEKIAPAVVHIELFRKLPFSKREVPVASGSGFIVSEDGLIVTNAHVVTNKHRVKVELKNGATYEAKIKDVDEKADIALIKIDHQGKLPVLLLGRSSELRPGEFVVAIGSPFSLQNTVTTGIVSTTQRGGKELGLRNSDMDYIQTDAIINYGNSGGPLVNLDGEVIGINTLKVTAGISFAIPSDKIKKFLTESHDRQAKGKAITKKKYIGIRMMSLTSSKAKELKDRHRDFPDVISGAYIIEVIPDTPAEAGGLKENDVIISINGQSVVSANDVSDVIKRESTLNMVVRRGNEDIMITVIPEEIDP
TCR-CD3 inh = inhibitors of human TCR-CD3 interaction, primary screen, biochemical, fluorescence, TAMRA-labeled TCR probe | T-cell receptor (TCR) | inhibition, % at 9.4 µM | actives 0.37% (n = 360,000);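 note: recombinant mutant TCR 2C K166C tagged with TAMRA read by polarization; 0% = receptor in buffer alone and 100% = receptor with positive control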
SIAE primary = human SIAE inhibitors, primary screen, biochemical, fluorescence polarization, FP-Rh probe, 1536-well HTS; SIAE FP-Rh probe binding; actives 0.69% (n = 370,000); Sialate O-acetylesterase (Homo sapiens), Q9HAT2; inhibition, % at 9.66 µM;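 active = inhibition above a cutoff: mean of compounds within the control limits plus 3 SD of those, cut at about 17% in these data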;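 note: 0% = plate median of compound wells and 100% = probe without SIAE protein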
mABHD4 FP = ABHD4 inhibitors, primary screen, biochemical, fluorescence polarization, mouse | (Lyso)-N-acylphosphatidylethanolamine lipase (Mus musculus), Q8VD66 | purified mABHD4, FP-Rh probe fluorescence polarization | AID 720543, 2013 | actives 0.54% (n = 370,000) | inhibition, % at 8.92 µM;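 active = inhibition exceeding the mean over every tested compound plus 3 SD, cut at about 30% in these data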;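 note: 0% = plate median of compound wells and 100% = S159A mutant with DMSO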
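Assay system: mouse ABHD4 enzyme, wild type / Also added: fluorescent activity-based probe FP-Rh / Doses: single nominal dose of 8.92 µM, 0.89% DMSO final / Timing: 45 min compound pre-incubation plus 60 min probe step, 25 °C / Signal: FP readout, ex 525 nm / em 598 nm / Control set: S159A mutant/DMSO as 100%, compound-well median as 0%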
BSA probe FL = compounds interfering with TAMRA-BSA probe, counter-screen for TCR-CD3 interaction inhibitor project, biochemical, fluorescence, TAMRA-labeled BSA; AID 652035, 2013; inhibition, % at 9.4 µM; actives 10% (n = 1,200); shares compounds with TCR-CD3 inh; TAMRA-labeled BSA probe fluorescence counterscreen; in the data active = inhibition above about 23%;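 note: 0% = buffer low control and 100% = reference high control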
TCR-CD3 inh conf = TCR-CD3 interaction inhibitors, retest, confirmation, biochemical, fluorescence, TAMRA-labeled TCR probe | TAMRA-labeled TCR probe fluorescence binding assay | inhibition, % at 9.4 µM | actives 48% (n = 1,200) | shares compounds with TCR-CD3 inh
Numbers without * were called inactive; . = no result shown. Only some compounds are listed: those with a hit (about 2.3% of all), similar ones and a draw of the others. Cut-off read from the data, not from the text of the source, unless noted: active = inhibition above about 19%; inactive = the rest.

SMILES	pPAFAH FP inh	HTRA1 inhibitor	TCR-CD3 inh	SIAE primary	mABHD4 FP	BSA probe FL	TCR-CD3 inh conf
CC(C)C(=O)N1CCC1(C)C(=O)NCc1ccc(F)cc1Cl (stereo not drawn)	.	.	-1	8	5	.	.
CC(C)Cn1c(-c2csc(C(C)C)c2)n[nH]c1=S	1	.	2	5	-8	.	.
O=C(NC(=S)Nc1ccccc1O)c1ccccc1Cl	2	-17	23*	-8	-16	-5	16
Cc1ccc(Cc2c(-c3cccc(Br)c3)nc3ccc(C)cn23)cc1	.	.	77*	-8	2	-9	-1
O=C(O)CSc1nnc(NC(=O)c2ccc3c(c2)OCO3)s1	3	6	2	0	2	.	.
CC(=O)Nc1cc(-c2ccccc2N(C)C)cn2c(-c3ccc(S(C)(=O)=O)cc3)cnc12	.	.	31*	15	17	6	14
Cn1ccc2c(N3CCCCCC3)cc3c(c21)C1CCC3O1 (stereo not drawn)	.	.	22*	8	13	1	2
Cc1ccc(NS(=O)(=O)c2ccc(Cl)c(C(=O)Nc3ccccc3-c3nc4ccccc4[nH]3)c2)cc1C	11	-137	78*	-219	-199	18	37*
CC12CCC(C(=O)N(CSC(=S)N/N=C\c3ccccc3O)C1=O)C2(C)C (stereo not drawn)	5	26	32*	3	20	-10	20*
O=C(OCC(=O)c1c[nH]c2ccccc12)c1cncc(Br)c1	20	-29	0	-2	-3	.	.
CCN(CC)S(=O)(=O)c1cccc(NC(=O)Nc2cccc(C(F)(F)F)c2)c1	-85	-125	24*	-215	-132	15	26*
CCCCNC(=O)NCC1CCN(Cc2ccc(OC)cc2)CC1	.	.	.	-1	-1	.	.
Oc1ccc(/C=C/c2nc(-c3ccccc3O)n(-c3ccccc3)n2)cc1	2	-10	46*	2	-26	3	3
O=C(NNC(=S)NC(=O)c1cccc([N+](=O)[O-])c1)c1ccc(Br)cc1	10	5	20*	2	2	-7	17
Cn1cnc2c(cnn2C)c1=O	.	5	28*	4	-2	1	3
O=C(N/N=C/c1c(O)n(-c2ccc(Cl)cn2)c(=O)c2ccccc12)C1CC1	4	10	23*	12	10	-11	26*
CCOCCCNC(=O)c1cc(Sc2ccc(F)cc2)nc2ccccc12	12	-1	-3	-16	-10	.	.
O=C(CCC(=O)N/N=C/c1cc(Cl)cc(Cl)c1O)NCc1ccccc1	1	15	21*	7	6	11	23*
CC(C)n1nnnc1C1c2ccccc2OCC(=O)N1Cc1cccc(C(F)(F)F)c1 (stereo not drawn)	.	.	.	-1	1	.	.
Cc1cnc(C=NNC(N)=S)c2cccc(N)c12	.	28	29*	10	23	-4	16
CC1=NN(C(=O)CSCc2ccccc2)C(O)(c2ccc(Cl)cc2)C1 (stereo not drawn)	4	34	20*	-2	1	-6	7
CC1CCCCN1C(=O)CSc1nnc(-c2ccccc2O)o1 (stereo not drawn)	8	21	27*	9	2	13	21*
CC(OC(=O)c1ccc(NC(=O)CC#N)cc1)C(=O)NC(=O)NC1CCCCC1 (stereo not drawn)	-31	10	20*	-35	-58	-1	1
CC(=O)N1C(C)(C)CC(=NOC(=O)c2ccccc2)CC1(C)C	6	-6	2	2	0	.	.
O=C(NCC(c1ccco1)N1CCc2ccccc21)c1cccc([N+](=O)[O-])c1 (stereo not drawn)	5	4	3	4	0	.	.
